From ChEMBL document CHEMBL1148952, “A new ene-triyne antibiotic from the fungus Baeospora myosura” (2004)
Converted amounts (≈) assume the structure as drawn. The source made the active and inactive calls. The calls are words filed in the database; no cut-off is given here.

What was measured:
[1] = tested on: Staphylococcus aureus; test: Antimicrobial activity against methicillin-sensitive Staphylococcus aureus after 20 hrs; format: functional
Summary of the method: (§1)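 Broth MIC determination in cation-adjusted Mueller-Hinton broth, inoculum 10^5 cfu/mL, incubated 35 °C for 20 h.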

[2] = tested on: Staphylococcus aureus; test: Antimicrobial activity against methicillin-resistant coagulase negative Staphylococcus aureus after 20 hrs; format: functional; summary of the method: as §1
[3] = tested on: Staphylococcus aureus; test: Antimicrobial activity against methicillin-sensitive Staphylococcus aureus after 20 hrs in presence of 50% serum; format: functional
[4] = tested on: Staphylococcus aureus; test: Antimicrobial activity against methicillin-resistant Staphylococcus aureus after 20 hrs; format: functional; summary of the method: as §1
[5] = tested on: Streptococcus pneumoniae; test: Antimicrobial activity against Streptococcus pneumoniae after 20 hrs; format: functional
Summary of the method: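 MIC by broth dilution in cation-adjusted Mueller-Hinton broth with 2.5% lysed horse blood. Inoculum 10^5 cfu/mL, 35 °C for 20 h. DMSO stock quantified by UV absorbance at 325 nm.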

[6] = tested on: Escherichia coli; test: Antimicrobial activity against Escherichia coli after 20 hrs; format: functional
Summary of the method: (§2)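 Broth MIC in cation-adjusted Mueller-Hinton broth. Inoculum 10^5 cfu/mL, incubated 35 °C for 20 h. Test material was held as a DMSO stock, with concentration set by UV absorbance at 325 nm of a MeOH dilution (ε = 2 × 10^4 M-1 cm-1).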

[7] = tested on: coagulase-negative Staphylococcus; test: Antimicrobial activity against methicillin-resistant coagulase negative Staphylococcus after 20 hrs
[8] = tested on: Klebsiella pneumoniae; test: Antimicrobial activity against Klebsiella pneumoniae after 20 hrs; format: functional; summary of the method: as §2
[9] = tested on: Enterococcus faecium; test: Antimicrobial activity against vancomycin-resistant Enterococcus faecium after 20 hrs; format: functional; summary of the method: as §1
[10] = tested on: Priestia megaterium; test: Antimicrobial activity against Bacillus megaterium after 20 hrs; format: functional; summary of the method: as §2
[11] = tested on: Streptococcus pneumoniae; test: Antimicrobial activity against penicillin-resistant Streptococcus pneumoniae after 20 hrs; format: functional
Summary of the method: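 Broth MIC determination in cation-adjusted Mueller-Hinton broth supplemented with 2.5% lysed horse blood, inoculum 10^5 cfu/mL, incubated 35 °C for 20 h.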

[12] = tested on: Streptococcus pyogenes; test: Antimicrobial activity against Streptococcus pyogenes after 20 hrs; format: functional
[13] = tested on: Haemophilus influenzae; test: Antimicrobial activity against Haemophilus influenzae after 20 hrs; format: functional
Summary of the method: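 Haemophilus Test medium broth MIC. Inoculum 10^5 cfu/mL, incubated 35 °C for 20 h. Compound supplied from a DMSO stock quantified by UV absorbance at 325 nm.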

[14] = tested on: Enterococcus faecalis; test: Antimicrobial activity against vancomycin-sensitive Enterococcus faecalis after 20 hrs; format: functional; summary of the method: as §2
[15] = tested on: Pseudomonas aeruginosa; test: Antimicrobial activity against Pseudomonas aeruginosa after 20 hrs; format: functional; summary of the method: as §2
[16] = tested on: Candida albicans; test: Antimicrobial activity against Candida albicans after 24 hrs; format: functional
Summary of the method: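 Yeast MIC in RPMI 1640. Inoculum 10^3 cfu/mL, incubated 35 °C for 24 h. Compound supplied from a DMSO stock quantified by UV absorbance at 325 nm.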

CCCCCCCCC(=O)Nc1ccc(C(=O)O)cc1
Activity [1]: inactive
Activity [2]: inactive
Activity [3]: inactive
Activity [4]: inactive

C#CC#CC#C/C=C/C(=O)Nc1ccc(C(=O)O)cc1
MIC [5]: 8 µg/mL (≈ 30.4 µM)
MIC [6]: 32 µg/mL (≈ 122 µM)
MIC [7]: 0.5 ng/mL (≈ 0.0019 µM)
MIC [8]: > 32 µg/mL
MIC [9]: 0.015 µg/mL (≈ 0.057 µM)
MIC [1]: 0.5 ng/mL (≈ 0.0019 µM)
MIC [10]: 4 µg/mL (≈ 15.2 µM)
MIC [11]: 16 µg/mL (≈ 60.8 µM)
MIC [3]: 16 µg/mL
MIC [12]: 8 ng/mL (≈ 0.0304 µM)
MIC [13]: 0.5 µg/mL (≈ 1.9 µM)
MIC [14]: 0.12 µg/mL (≈ 0.456 µM)
MIC [15]: > 32 µg/mL
MIC [4]: 1 ng/mL (≈ 0.0038 µM)
MIC [16]: > 32 µg/mL

CC(=O)Nc1ccc(C(=O)O)cc1
Activity [1]: inactive
Activity [2]: inactive
Activity [3]: inactive
Activity [4]: inactive
